Measured values of several laboratories.
Compare with care: the assays were run in different laboratories.
KCNH2: Voltage-gated inwardly rectifying potassium channel KCNH2 (KCNH2, Homo sapiens, UniProt Q12809)

The viability of N[C@H]1C(O)O[C@H](CO)[C@@H](O)[C@@H]1O (stereo partly shown) is reported as 102% (Caco-2; cell growth or viability, CCK-8; 10 mM).
For CN1C[C@H](COc2nccc3c(NCc4ccco4)cc(Cl)nc23)OC1=O, the inhibition was 21.4% (KCNH2; ion current, inhibitor; HEK293; 10 µM).
COc1ccc2c(c1)CN(C(=O)CCN1CCC(Cc3ccccc3)CC1)CC[S@@+]2[O-] has a Tmax of 0 h (male human, plasma; intravenous, 0.01 mg/kg, healthy volunteers).
For CCOC(=O)C1=C(CN2CCC[C@@H]2C(=O)Nc2ccc(B(O)O)cc2)NC(c2nccs2)=N[C@H]1c1ccc(F)cc1Br, the inhibition was 31.8% (KCNH2; ion current, inhibitor, patch clamp; HEK293; 3 µM, pH 7.4).
For CC(=O)N1CCC(C(=O)N2CCN3C(=O)c4cc(-c5ccccc5)ccc4NC(=O)C3C2)CC1 (stereo not shown), the inhibition was 2.6% (KCNH2; ion current, inhibitor, patch clamp; HEK293; 0.1 µM).
The Tmax of CC(C)n1cc(C#N)c2cc(-n3cc(C(=O)O)cn3)ccc21 is reported as 4.01 h (human, plasma; oral, 300 mg, single dose, fasted, healthy volunteers).
For O=C(COc1ccc(Cl)cc1)NC12CC(c3nnc([C@H]4C[C@@H](OC(F)(F)F)C4)o3)(C1)C2, the Tmax was 24 h (human, plasma; oral, 100 mg, single dose, fasted, healthy volunteers).
The MRT(0-inf) of COc1nc(-c2cccc(-c3ccccc3)c2C)ccc1CNCCNC(=O)CCCCCCCCCCC(=O)N1CCN(CCNC(=O)c2cc3c(=O)n4cccc(C)c4nc3n(CCc3cccs3)c2=N)CC1 is reported as 13.6 h (male Sprague-Dawley rat, plasma; oral, 40 mg/kg).
For COc1cccc(OC)c1-c1cc(C(=O)NC2(C(=O)O)C3CC4CC(C3)CC2C4)nn1-c1ccc(C(=O)N(C)CCCN(C)CCCN(C)C(=O)CN2CCN(CC(=O)[O-])CCN(CC(=O)[O-])CCN(CC(=O)[O-])CC2)cc1C(C)C.[177Lu+3] (stereo not shown), the tracer uptake was 0.28 %ID/g (HT-29; pancreas; 7 days, tumour-bearing).
C[C@H]1Oc2cc(cnc2N)-c2c(nn(C)c2C#N)CN(C)C(=O)c2ccc(F)cc21 has an MRT(0-t) of 11.9 h (male Sprague-Dawley rat, plasma; oral, 50 mg/kg, single dose).
